Results: ChEMBL document CHEMBL4414552, “Homotrimerization Approach in the Design of Thrombospondin-1 Mimetic Peptides with Improved Potency in Triggering Regulated Cell Death of Cancer Cells” (J Med Chem, 2019)
The source made the active and inactive calls. Square brackets hold non-standard residues; d marks the D form. Peptide text beside a SMILES is read from it. NMeR = CN[C@@H](CCCNC(=N)N)C(=O)O; Nle = CCCC[C@H](N)C(=O)O

Tests used:
[1] = test system: A549; test: Disruption of membrane integrity in human A549 cells assessed as increase in adenylate kinase release at 200 uM by ToxiLight bioassay; assay type: functional, cell-based
[2] = test system: MEC1; test: Cytotoxicity against human MEC1 cells assessed as induction of cell death after 2 hrs by annexin V/propidium iodide staining based flow cytometric analysis; assay type: functional; conditions: MEC1, 2 h, read-out: LC50 (the source's name)
Procedure, shortened: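 MEC-1 CLL cells (TP53-dysfunctional) maintained in Advanced RPMI 1640 with 10% fetal calf serum, 2 mM L-glutamine and penicillin–streptomycin. Peptide treatment for 2 h in complete medium. Ann-V-APC (0.1 μg/mL) and PI (0.5 μg/mL) staining, read by flow cytometry. Cell death taken as the sum of AnnV+/PI- and AnnV+/PI+ events. Mean ± SD of at least three independent experiments.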

[3] = test system: A549; test: Induction of cell death in human A549 cells assessed as reduction in cell index at 200 uM measured every minute for first 2 hrs followed by every hour for 24 hrs by RTCA analysis; assay type: functional, cell-based
[4] = test system: MEC1; test: Induction of cell death in human MEC1 cells at 50 uM in presence of ryanodine inhibitor dantrolene/PLCgamma1 inhibitor U73122/IP3R inhibitor 2-APB by annexin V-APC/propidium iodide staining based flow cytometric analysis; assay type: functional
Procedure, shortened: (§1)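 Peptide was then added at 5 or 50 μM in serum-free medium for 2 h. Cell death was read by Ann-V/PI flow cytometry and normalized to each peptide's control to give an index. Mean ± SD of at least two experiments.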

[5] = test system: MEC1; test: Induction of cell death in human MEC1 cells at 50 uM in presence of ryanodine inhibitor dantrolene administered 1 hr post dantrolene treatment in serum-free medium by annexin V-APC/propidium iodide staining based flow cytometric analysis; assay type: functional; procedure, shortened: as §1
[6] = test system: MEC1; test: Induction of cell aggregation in human MEC1 at 200 uM after 2 hrs by microcopic method; assay type: functional, cell-based
Procedure, shortened: (§2)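 MEC-1 CLL cells kept in Advanced RPMI 1640 with 10% FCS, 2 mM L-glutamine and penicillin–streptomycin. Cells were treated with peptide in complete medium for 2 h, then examined by light microscopy at 20X for morphology and cell aggregation.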

[7] = test system: MEC1; test: Induction of cell death in human MEC1 cells at 50 uM in presence of extracellular calcium chelator BAPTA administered 30 mins post BAPTA treatment in serum-free medium by Annexin V-APC/propidium iodide staining based flow cytometric analysis; assay type: functional
[8] = test system: MEC1; test: Induction of cell death in human MEC1 cells at 50 uM in presence of caspase inhibitor Q-VD-OPH administered 30 mins post Q-VD-OPH treatment in serum-free medium by Annexin V-APC/propidium iodide staining based flow cytometric analysis; assay type: functional
[9] = test system: Serum; test: Aggregation property of the compound in human serum; assay type: ADME, cell-free
[10] = molecular target: T1, Leukocyte surface antigen CD47 (Homo sapiens, UniProt Q08722); test: Agonist activity at CD47 in human MEC1 cells assessed as activation of PLCgamma1-induced calcium-mediated caspase-independent cell death at 200 uM after 2 hrs by microscopic method; assay type: cell-based; procedure, shortened: as §2
[11] = molecular target: T1, Leukocyte surface antigen CD47; test: Binding affinity to CD47 in biotinylated human MEC1 cell membranes by biolayer interferometry
Procedure, shortened: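 Biotinylated membrane preparations from MEC-1 cells were loaded onto SuperStreptavidin biosensors. Binding was measured by bilayer interferometry (Octet RED96) in PBS with 0.2% BSA and 1% DMSO at 30 °C. Affinities are given as apparent Kd estimates.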

[12] = test system: A549; test: Cytotoxicity against human A549 cells assessed as induction of cell death after 6 hrs by annexin V-APC/propidium iodide staining based flow cytometric analysis; assay type: functional; conditions: A549, 6 h, read-out: LC50 (the source's name)
Procedure, shortened: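 A549 cells kept in Advanced RPMI 1640 with 10% fetal calf serum, 2 mM L-glutamine and penicillin–streptomycin. Peptides at the indicated concentrations in this complete medium for 6 h. Cells stained with Ann-V-APC (0.1 μg/mL) and PI (0.5 μg/mL), then read by flow cytometry. Values are means ± SD of two independent experiments.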

[13] = test system: A549; test: Induction of cell death in human A549 cells at 100 uM in presence of extracellular calcium chelator BAPTA administered 30 mins post BAPTA treatment in serum-free medium by annexin V-APC/propidium iodide staining based flow cytometric analysis; assay type: functional
[14] = test system: A549; test: Induction of cell death in human A549 cells at 100 uM administered 30 mins post Q-VD-OPh treatment in serum-free medium by propidium iodide staining based flow cytometric analysis; assay type: functional
[15] = test system: A549; test: Induction of cell death in human A549 cells at 100 uM in presence of PLCgamma1 inhibitor U73122 administered 1 hr post U73122 treatment in serum-free medium by annexin V-APC/propidium iodide staining based flow cytometric analysis; assay type: functional
Procedure, shortened: (§3)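 Peptide was then added at 10 or 100 μM in serum-free medium for 6 h. Cell death was read by Ann-V/PI flow cytometry and trypan blue counting. A cell death index was obtained by normalizing to each peptide's control. Mean ± SD of two experiments.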

[16] = test system: A549; test: Induction of cell death in human A549 cells at 100 uM in presence of ryanodine inhibitor dantrolene administered 1 hr post dantrolene treatment in serum-free medium by annexin V-APC/propidium iodide staining based flow cytometric analysis; assay type: functional; procedure, shortened: as §3
[17] = test system: A549; test: Induction of cell death in human A549 cells at 100 uM in presence of IP3R inhibitor 2-APB administered 1 hr post 2-APB treatment in serum-free medium by annexin V-APC/propidium iodide staining based flow cytometric analysis; assay type: functional; procedure, shortened: as §3
[18] = Aggregation property of the compound in water; assay type: physicochemical; conditions: buffer
[19] = Aggregation property of the compound in phosphate buffer; assay type: physicochemical
[20] = Solubility of the compound in PBS with 0.05% Tween 20 and 1% DMSO; assay type: physicochemical; conditions: buffer
[21] = test system: MEC1; test: Cytotoxicity against human MEC1 cells assessed as induction of cell death at 200 uM after 6 hrs by annexin V/propidium iodide staining based flow cytometric analysis relative to control; assay type: functional
[22] = test system: MEC1; test: Induction of cell death in human MEC1 cells at 50 uM in presence of IP3R inhibitor 2-APB administered 1 hr post 2-APB treatment in serum-free medium by annexin V-APC/propidium iodide staining based flow cytometric analysis; assay type: functional; procedure, shortened: as §1
[23] = test system: MEC1; test: Induction of cell death in human MEC1 cells at 50 uM in presence of PLCgamma1 inhibitor U73122 administered 1 hr post U73122 treatment in serum-free medium by annexin V-APC/propidium iodide staining based flow cytometric analysis; assay type: functional; procedure, shortened: as §1
[24] = Aggregation property of the compound in pure water; assay type: physicochemical; conditions: buffer
[25] = test system: A549; test: Induction of cell death in human A549 cells at 100 uM in presence of ryanodine inhibitor dantrolene/PLCgamma1 inhibitor U73122/IP3R inhibitor 2-APB by annexin V-APC/propidium iodide staining based flow cytometric analysis; assay type: functional; procedure, shortened: as §3

T1 sequence (Q08722 whole entry): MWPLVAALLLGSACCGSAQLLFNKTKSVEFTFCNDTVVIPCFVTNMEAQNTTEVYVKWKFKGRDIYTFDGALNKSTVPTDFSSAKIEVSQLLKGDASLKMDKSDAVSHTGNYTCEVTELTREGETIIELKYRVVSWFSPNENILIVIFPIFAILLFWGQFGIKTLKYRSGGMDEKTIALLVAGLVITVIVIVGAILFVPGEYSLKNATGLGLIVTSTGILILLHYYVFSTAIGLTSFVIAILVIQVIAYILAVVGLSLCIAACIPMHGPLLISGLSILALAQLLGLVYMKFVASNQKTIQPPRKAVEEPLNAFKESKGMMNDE

CCCC[C@H](NC(=O)[C@@H](NC(=O)[C@@H](NC(=O)[C@H](Cc1ccc(O)cc1)NC(=O)[C@H](Cc1ccccc1)NC(=O)[C@H](CCCNC(=N)N)N(C)C(=O)[C@H](N)CCCCN)C(C)C)C(C)C)C(=O)N[C@@H](Cc1c[nH]c2ccccc12)C(=O)N[C@@H](CCCCN)C(=O)N[C@H](CCCCN)C(=O)O (H-[dK][NMeR]FYVV[Nle]WK[dK]-OH)
59%: Activity [21]
200 µM: CC50 [2] | CC50 [12]
Not Active: Activity [9] | Activity [18] | Activity [19] | Activity [24]
Soluble: solubility [20]
inactive: Activity [4] | Activity [5] | Activity [6] | Activity [7] | Activity [8] | Activity [13] | Activity [14] | Activity [15] | Activity [16] | Activity [17] | Activity [22] | Activity [23] | Activity [25]
8.6 µM: Kd [11]
active: Activity [1] | Activity [3] | Activity [10]
